Source: PubChem
The list is not random: actives were taken first. Their share in the collection is about 2.7%.
OXTR potentiate = potentiators of human oxytocin receptor; P30559; 320,000 tested, 0.061% active; CHO-OTR cells, Fluo-8 calcium fluorescence, potentiator mode; 0% = oxytocin EC15, 100% = EC100; activation, % at 3 µM;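 active means activation above that plate's cutoff, the mean activation of tested compounds plus 3 SD, cut at about 6.6% in these data, passing the limit was not always enough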;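 further: 100% uses oxytocin at 75 nM as the full agonist control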
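Assay system: CHO cell line stably expressing human OTR | Also added: Oxytocin at about EC15, sub-maximal agonist stimulus | Times: Compound 6 min at room temperature before oxytocin, 100 s read | Measured by: Fluo-8 intracellular calcium fluorescence, ex 470-495, em 515-575 nm | Controls: EC15 oxytocin alone as 0%, 75 nM oxytocin as 100%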
OX1R antag-1 = OX1R (human) antagonism | O43613 | OX1R-expressing cells, FRET antagonist read-out | inhibition, % at 6.6 µM | 330,000 tested, 1.8% active | AID 485270; in the data active means inhibition mostly above about 38%, no sharp cut-off; inactive means mostly below about 40%;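 further: 0% = agonist challenge alone and 100% = reference antagonist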
OX1R antag-2 = human HCRTR1 antagonism | AID 434989 | CHO/OX1R cells, Fluo-8 calcium fluorescence, orexin A | 330,000 tested, 0.43% active | inhibition, % at 5 µM;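 active means inhibition above its plate's threshold, mean inhibition of all tested compounds on the plate plus 3 SD, cut at about 37% in these data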;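 further: 0% = orexin A challenge wells and 100% = SB-334867-A antagonist wells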
OXTR agonist = agonists of human oxytocin receptor; 320,000 tested, 0.32% active; CHO-OTR cells, Fluo-8 calcium fluorescence; normalized: DMSO 0%, oxytocin 100%; P30559; activation, % at 3 µM;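 active means activation above the mean of all tested compounds plus 3 SD, cutoff set per screening run, cut at about 20% in these data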;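 further: peak over basal fluorescence ratio from a 100 s FLIPR kinetic read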
CHO parental Ca = signal in parental CHO cells, OX1R antagonist counter-screen; parental CHO-K1, ATP-induced calcium, Fluo-8 fluorescence; inhibition, % at 5.6 µM; 330,000 tested, 0.63% active;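 active means inhibition above that plate's mean sample inhibition plus 3 SD, cut at about 26% in these data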;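 further: 0% = ATP-challenged DMSO wells and 100% = DMSO wells without ATP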
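Material – parental CHO cells · Reagent – ATP stimulus · Compound – single nominal dose of 5.6 µM per compound · Detection – Fluo-8 fluorescence · Read-out basis – percent inhibition of calcium signal · Controls – ATP-challenged DMSO wells low, unchallenged DMSO wells high · Repeats – no replicates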
V1R ag counter = V1a receptor agonism, counter-screen for OXTR agonists. CHO-V1R cells, Fluo-8 calcium fluorescence, agonist mode; 0% DMSO, 100% 3 nM vasopressin. activation, % at 3 µM. 320,000 tested, 0.25% active;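 active means activation above the mean activation of all tested compounds plus 3 SD, per screening run, cut at about 20% in these data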;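 further: signal is peak over basal fluorescence ratio across a 100 second FLIPR read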
Target sequence (P37288 whole entry, looked up): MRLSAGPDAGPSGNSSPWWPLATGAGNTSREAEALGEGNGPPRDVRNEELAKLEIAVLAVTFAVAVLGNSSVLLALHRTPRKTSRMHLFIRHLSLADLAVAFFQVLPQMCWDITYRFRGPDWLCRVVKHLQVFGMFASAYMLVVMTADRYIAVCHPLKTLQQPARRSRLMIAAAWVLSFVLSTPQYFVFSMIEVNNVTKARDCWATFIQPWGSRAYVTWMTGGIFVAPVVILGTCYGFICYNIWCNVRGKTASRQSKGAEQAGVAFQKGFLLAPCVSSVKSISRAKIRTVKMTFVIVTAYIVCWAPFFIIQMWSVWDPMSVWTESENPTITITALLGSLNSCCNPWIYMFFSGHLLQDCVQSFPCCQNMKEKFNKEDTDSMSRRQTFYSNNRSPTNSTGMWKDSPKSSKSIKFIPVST
Active calls of the source: *.

SMILES | OXTR potentiate | OX1R antag-1 | OX1R antag-2 | OXTR agonist | CHO parental Ca | V1R ag counter
COc1cccc(NC(=O)COC(=O)C2=NN(c3ccccc3)C(=O)CC2)c1 | -3 | 5 | -13 | 0 | -7 | 1
COc1ccc(C(=O)OCC#CCSc2nnc(-c3cccc4ccccc34)o2)cc1 | -9 | 2 | 30 | 4 | -9 | 3
C/C(=N/OCC(=O)NCCCCCCNC(=O)CO/N=C(/C)c1cccs1)c1cccs1 | -3 | 71* | -14 | 0 | -23 | 4
O=C(Nc1ccc(S(=O)(=O)Nc2ncccn2)cc1)C12CC3CC(CC(Cl)(C3)C1)C2 | 1 | 2 | -7 | 0 | -9 | -1
COc1ccc(-c2nc(CSCC(=O)NCc3ccc4c(c3)OCO4)c(C)o2)cc1OC | -3 | 35 | -17 | -3 | -14 | -2
Cc1ccc2c(c1)c1c3n2CC(=C2C(=O)OC(C)(C)OC2=O)NC3CCC1 (stereo unspecified) | 1 | 43* | 28 | -1 | -12 | 0
Cc1nn(CC(=O)Nc2ccc3c(c2)OCCO3)c(C)c1[N+](=O)[O-] | -2 | 11 | -5 | 1 | -6 | 4
CC(C)(C)CN1CCN(Cc2cccnc2)CC1CCO (stereo unspecified) | -9 | 7 | 0 | 0 | -8 | -1
O=C(CSc1nc2sccc2c(=O)[nH]1)N1CCN(c2ccccc2)CC1 | 6 | 10 | -13 | -1 | -6 | 0
O=C(COC(=O)C1CCN(S(=O)(=O)c2ccc(Cl)c(C(F)(F)F)c2)CC1)NCc1ccco1 | -5 | 18 | -19 | 1 | 42* | 1
O=[N+]([O-])c1ccc(Sc2nccn2Cc2ccccc2)c([N+](=O)[O-])c1 | 6 | 38* | -33 | -2 | -15 | -2
NC(=O)COc1c(-c2ccc(Br)o2)oc2ccccc2c1=O | -4 | 72* | 7 | 0 | -13 | -1
CCN(CC)C(=O)CN1C(=O)c2cccc3cccc(c23)C1=O | -2 | 69* | -14 | -1 | 1 | 1
Cc1c(NC(=O)c2ccc([N+](=O)[O-])o2)cccc1-c1nc2ncccc2o1 | -14 | 63* | -3 | 2 | -15 | 2
COc1ccc(-c2[nH]ncc2-c2ccc(Cl)cc2)c(O)c1 | -28 | 12 | 20 | 0 | 72* | 1
CCCCN(C(=O)c1cnccn1)c1c(N)n(CCC)c(=O)[nH]c1=O | 4 | 3 | -18 | 2 | -13 | 2
Cc1cc(NC(=O)COc2ccc3ccccc3c2Br)no1 | -2 | -9 | -6 | 1 | -8 | -1
O=C1Nc2ccccc2S/C1=C/c1cccs1 | -2 | 61* | -5 | -2 | -8 | -2
CCOC(=O)C1=C(CC)Nc2ccccc2N=C1NC(=O)Nc1ccc(Cl)c(Cl)c1 | -21 | 96* | 64* | 12 | 64* | 11
CC1(C)C(=O)NCCN1C(=O)CC1C(=O)NCCN1Cc1cccc(C(F)(F)F)c1 (stereo unspecified) | -10 | 8 | -11 | 0 | -4 | 0
NS(=O)(=O)c1ccc(NC(=O)CSc2nc(Nc3ccccc3)nc(N3CCOCC3)n2)cc1 | -9 | 17 | 11 | 1 | -5 | 1
CCN(CC(O)CON=C1c2ccccc2-c2ccccc21)S(=O)(=O)c1ccc(C)cc1 (stereo unspecified) | -4 | 73* | 26 | 4 | -20 | 3
Cc1ccc(/C=C/c2nnc(-c3cccs3)o2)cc1 | -2 | 42* | -10 | -1 | -28 | 0
COc1ccc(-c2oc3ncn(CCN4CCOCC4)c(=N)c3c2-c2ccc(OC)cc2)cc1 | -3 | 38* | -16 | -3 | -16 | -2
N#CC(/C(=N/S(=O)(=O)c1cccs1)c1ccccc1)c1nc2ccccc2[nH]1 (stereo unspecified) | -4 | 43* | -18 | 5 | -12 | 5
SMILES | OXTR potentiate | OX1R antag-1 | OX1R antag-2 | OXTR agonist | CHO parental Ca | V1R ag counter
CCCCn1c(NC(C)=O)c(C#N)c2nc3ccccc3nc21 | -12 | 24 | -21 | 0 | -14 | 1
O=C1CCN(S(=O)(=O)c2ccccc2)CCN1CCOCc1ccc(C(F)(F)F)cc1 | -8 | 27 | -22 | 8 | -18 | 8
CCOC(=O)c1c(C)oc2c1cc(O)c1ccccc12 | -9 | 22 | -15 | 0 | -23 | 0
COCCN(Cc1ccccc1)C(=O)c1ccc(C(=O)c2ccccc2)cc1 | -6 | 6 | -16 | -1 | -14 | 3
CC1Cc2ccccc2N1C(=O)CN(C)CC(=O)Nc1cccc(F)c1 (stereo unspecified) | -6 | 4 | -7 | -1 | -14 | 0
CCc1nc2ccccc2c(C(=O)OCc2nc3ccccc3c(=O)[nH]2)c1C | -1 | 16 | -21 | 0 | -30 | 10
COc1ccccc1C(=O)Nc1nnc(C)s1 | -7 | 16 | -21 | 1 | -16 | 0
Cc1cc(C)c2cc(CN(CCCO)S(=O)(=O)c3ccccc3F)c(=O)[nH]c2c1 | -12 | 12 | -48 | 0 | -18 | 1
C=CCC(=O)NC1CCCc2c1cnn2-c1cc(F)cc(F)c1 (stereo unspecified) | -3 | 24 | -15 | 0 | -1 | 1
CCOc1ccccc1CN1CCC(n2nccc2NC(=O)C2CCCC2)CC1 | -2 | 16 | -29 | 0 | -21 | 0
Cc1nc([N+](=O)[O-])cn1-c1nc2ccccn2c1[N+](=O)[O-] | -3 | 54* | -11 | 0 | -3 | -1
O=c1cc(CSc2nnc(-c3cccs3)n2Cc2ccccc2)nc2sc3ccccc3n12 | -16 | 54 | 5 | -1 | 52* | 1
N/C(=N\OC(=O)c1ccc([N+](=O)[O-])cc1Cl)c1ccccn1 | 2 | 54* | -28 | -2 | -16 | 0
CCCc1cc(=O)[nH]c(SCC(=O)Nc2c(C)n(C)n(-c3ccccc3)c2=O)n1 | -2 | 8 | 0 | 1 | -7 | 0
O=C(Nc1cccc2ccccc12)c1ccc([N+](=O)[O-])o1 | 7 | 29 | -11 | -1 | -7 | 0
Cc1ccc(NCC(=O)Nc2cccc(S(=O)(=O)N(C)C)c2)cc1S(=O)(=O)N1CCCCCC1 | -13 | 34 | 15 | 3 | 18 | 5
COCC1CCCN(C(=O)c2cc(COc3ccc4ncccc4c3)on2)C1 (stereo unspecified) | -16 | 27 | 18 | 12 | 54* | 14
O=C(Nc1cccc(-c2cn3ccccc3n2)c1)c1ccccc1 | 1 | 53* | -14 | -1 | -20 | 0
O=C(c1cc(C2CC2)nn1-c1ccccc1)N1CCN(Cc2c(F)cccc2Cl)CC1 | -2 | 6 | -32 | -1 | -28 | -1
O=C(Oc1ccc(Br)cc1C(=S)N1CCCC1)c1ccccc1Cl | -13 | 15 | -2 | -2 | -3 | 0
O=C(Nc1cccc2ccccc12)/C(=C\c1cccc([N+](=O)[O-])c1)NC(=O)c1cccs1 | -7 | 56* | 19 | 0 | -8 | 0
